The text below walks through data of ChEMBL document CHEMBL3352599, “Radiosynthesis and biological evaluation of a novel enoyl-ACP reductase inhibitor for Staphylococcus aureus” (Eur J Med Chem, 2014).

For data set [1], the system named is Staphylococcus aureus. The data set is described as follows: Antibacterial activity against Staphylococcus aureus. Type of data set: functional.
The test system of data set [2] is Staphylococcus aureus. Nature of the data set: Antibacterial activity against methicillin-resistant Staphylococcus aureus BAA1762 infected in Swiss Webster systemic infection model assessed as survival rate at 100 mg/kg, sc administered 1 hr post infection on day 0, day 1 and 2 with 24 hrs dosing interval and measured for additional 4 days (reference value: 0%). Type of data set: functional. Conditions: route subcutaneous. A digest of the protocol:
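Mice made neutropenic with ip cyclophosphamide (150 mg/kg day −4, 100 mg/kg day −1). MRSA grown in Mueller Hinton broth at 37 °C to mid-log, washed and diluted in BHI, then given ip at 2×10^7 cells. Compound in ethanol/PEG-400/saline (40/20/40) given sc once daily for 3 days. Vehicle-treated infected controls. Survival checked twice daily for 7 days.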

Data set [3] has as its system Mus musculus. The data set is described as follows: Volume of distribution at steady state in Swiss Webster mouse at 10 mg/kg, iv by LC/MS/MS analysis. Type of data set: ADME, organism-based. On the set-up: dose 10 mg/kg, route intravenous. Conditions: in vivo. The method in brief:
(§1)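 Healthy Swiss Webster mice received a single dose, either 10 mg/kg iv or 40 mg/kg sc. Blood was drawn at 5, 15 and 30 min and 1, 2, 4, 7 and 24 h (n = 3). Each mouse gave two consecutive samples, retro-orbital then cardiac puncture, into EDTA. Plasma was deproteinized with acetonitrile and analysed by LC-MS/MS. Parameters came from noncompartmental analysis. sc bioavailability was calculated after dose normalization.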

In data set [4] the test system is Mus musculus. The data set is described as follows: Apparent volume of distribution in Swiss Webster mouse at 10 mg/kg, iv by LC/MS/MS analysis. Set-up: dose 10 mg/kg, route intravenous. Conditions: in vivo. Type of data set: ADME, organism-based. The method in brief:
as §1

A short description of data set [5]: Clearance at steady state in Swiss Webster mouse at 10 mg/kg, iv by LC/MS/MS analysis. Type of data set: ADME, organism-based. Set-up: dose 10 mg/kg, route intravenous. Conditions: in vivo. A digest of the protocol: as §1
Data set [6] can be described thus: Mean residence time in Swiss Webster mouse at 10 mg/kg, iv by LC/MS/MS analysis. The data set is classed as ADME, organism-based. Set-up: dose 10 mg/kg, route intravenous. Conditions: in vivo. The method in brief:
as §1

The nature of data set [7]: Half life in Swiss Webster mouse at 10 mg/kg, iv by LC/MS/MS analysis. Type of data set: ADME, organism-based. Set-up: dose 10 mg/kg, route intravenous. The note with it: in vivo. The method in brief:
as §1

Data set [8] is described as follows: Cmax in Swiss Webster mouse at 10 mg/kg, iv by LC/MS/MS analysis. Type of data set: ADME, organism-based. On the set-up: dose 10 mg/kg, route intravenous. The note with it: in vivo. A digest of the protocol: as §1
Data set [9] is described as follows: Tmax in Swiss Webster mouse at 10 mg/kg, iv by LC/MS/MS analysis. The data set is classed as ADME, organism-based. Set-up: dose 10 mg/kg, route intravenous. The note with it: in vivo. A digest of the protocol: as §1
Data set [10] is described as follows: AUC (0 to infinity) in Swiss Webster mouse at 10 mg/kg, iv by LC/MS/MS analysis. The data set is classed as ADME, organism-based. On the set-up: time infinity, dose 10 mg/kg, route intravenous. Conditions: plasma. A digest of the protocol:
as §1

Data set [11] in a line: Ratio of AUC for Swiss Webster mouse at 10 mg/kg, iv to MIC for methicillin-resistant Staphylococcus aureus BAA1762. The method in brief: (§2)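 Healthy Swiss Webster mice were given a single dose, iv at 10 mg/kg or sc at 40 mg/kg. Blood was taken at 5, 15 and 30 min and 1, 2, 4, 7 and 24 h (n = 3), with EDTA as anticoagulant. Plasma was protein-precipitated with acetonitrile and analysed by LC-MS/MS. AUC0-∞ (h*μg/mL) came from noncompartmental analysis and was divided by MIC (μg/mL).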

Data set [12] can be described thus: Mean residence time in Swiss Webster mouse at 40 mg/kg, sc by LC/MS/MS analysis. The data set is classed as ADME, organism-based. On the set-up: dose 40 mg/kg, route subcutaneous. Conditions: in vivo. A digest of the protocol:
as §1

Data set [13] in a line: Half life in Swiss Webster mouse at 40 mg/kg, sc by LC/MS/MS analysis. Type of data set: ADME, organism-based. On the set-up: dose 40 mg/kg, route subcutaneous. The note with it: in vivo. The method in brief: as §1
Data set [14] in a line: Cmax in Swiss Webster mouse at 40 mg/kg, sc by LC/MS/MS analysis. Conditions: in vivo. The data set is classed as ADME, organism-based. Set-up: dose 40 mg/kg, route subcutaneous. The method in brief:
as §1

Data set [15] in a line: AUC (0 to infinity) in Swiss Webster mouse at 40 mg/kg, sc by LC/MS/MS analysis. Type of data set: ADME, organism-based. On the set-up: time infinity, dose 40 mg/kg, route subcutaneous. The note with it: plasma. The method in brief:
as §1

Data set [16] in a line: Ratio of AUC for Swiss Webster mouse at 40 mg/kg, sc to MIC for methicillin-resistant Staphylococcus aureus BAA1762. The note with it: route subcutaneous. A digest of the protocol:
as §2

Data set [17] in a line: Bioavailability in Swiss Webster mouse at 40 mg/kg, sc by LC/MS/MS analysis. The note with it: in vivo. Type of data set: ADME, organism-based. A digest of the protocol: as §1
For data set [18], the system named is Staphylococcus aureus. The data set is described as follows: Antibacterial activity against methicillin-resistant Staphylococcus aureus BAA1762 infected in Swiss Webster thigh infection model assessed as remaining bacterial burden at 40 mg/kg, sc administered 1 hr post challenge (reference value: 9 log10 CFU). Conditions: route subcutaneous.
For data set [19], the system named is Staphylococcus aureus. Nature of the data set: Antibacterial activity against methicillin-resistant Staphylococcus aureus BAA1762 infected in Swiss Webster thigh infection model assessed as remaining bacterial burden at 100 mg/kg, sc administered 1 hr post challenge (reference value: 9 log10 CFU). The note with it: route subcutaneous.

In brackets after ≈: the same amount, converted by molar mass.

A word on the MIC: it is the lowest concentration found to suppress growth. For orientation: Vdss means a proportionality between amount in the body and measured concentration, not a real space. A high value points to extensive tissue distribution. One may read the clearance as the volume of plasma or blood freed of the substance per unit of time. Low readings indicate inefficient removal, high ones efficient removal. One may read the MRT as the average time that molecules of a dose stay in the body. Usually half-life stands for how long it takes for the measured level to halve. A high value points to slow loss. As usually defined, the Cmax is the maximum level reached in the sampled fluid or tissue. Broadly, the Tmax is the time at which the peak concentration occurs. As a reminder, the AUC(0-inf) is the area under the concentration-time curve extrapolated to infinity. A high value points to high exposure. The term bioavailability denotes the share of a dose that reaches the circulation, judged against a reference dose that is usually intravenous. A low value points to little systemic uptake. In turn, `CCCCCCc1ccc(Oc2ccccc2C#N)c(O)c1` had an MIC against Staphylococcus aureus [1] of 0.5 µg/mL (≈ 1.69 µM). Further, the survival at 100 mg/kg in the data set on Staphylococcus aureus [2] was determined as 50%. In the data set on Mus musculus [3], the volume of distribution (Vdss) is 475.6 mL. Moreover, in the data set on Mus musculus [4], the Vz turned out to be 704.1 mL. This molecule gave a clearance in [5] of 7.31 mL/min. Further, the mean residence time (MRT) in data set [6] amounted to 0.65 h; in [12] it was 6.47 h. Also, the half-life in [7] is 1.01 h; in [13] it was 6.17 h. The highest concentration (Cmax) was determined as 840 ng/mL in [8] and 280 ng/mL in [14]. Moreover, the Tmax in [9] turned out to be 4.8 min. For the same molecule, the values for the total exposure AUC(0-inf) in [10] and in data set [15] were 640 ng·h/mL and 1770 ng·h/mL, respectively. Further, the RatioAUC/MIC in data set [11] was 1.28; in data set [16], 3.54. In data set [17], this molecule came in with a bioavailability of 69%. The “log10 CFU” value came out at 7 with Staphylococcus aureus [18] and 6 in the data set on Staphylococcus aureus [19].
